Assay outcomes as filed in PubChem.
Compounds with a hit are over-represented: about 2.3% of the library has one in this group of screens.
TAAR1 agonist: agonists of human TAAR1; 360,000 compounds, 0.99% hits; AID 624467; activation, % at 3 µM; CHO RD-HGA16 TAAR1, Fluo-8 calcium fluorescence; vehicle wells 0%, saturating PEA agonist 100%; Q96RJ0;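 active means activation above the mean activation of all test compounds in the run plus 3 SD, cut at about 38% in these data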
Target sequence (Q96RJ0 whole entry, looked up): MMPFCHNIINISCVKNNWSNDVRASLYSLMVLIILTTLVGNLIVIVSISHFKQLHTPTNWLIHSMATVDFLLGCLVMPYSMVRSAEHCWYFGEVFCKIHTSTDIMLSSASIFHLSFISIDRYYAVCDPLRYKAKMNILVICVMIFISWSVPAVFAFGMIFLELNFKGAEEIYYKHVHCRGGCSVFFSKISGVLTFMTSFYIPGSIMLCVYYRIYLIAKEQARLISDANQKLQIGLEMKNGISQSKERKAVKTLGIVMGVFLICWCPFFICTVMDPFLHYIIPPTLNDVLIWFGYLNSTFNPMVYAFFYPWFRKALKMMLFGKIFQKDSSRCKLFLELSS
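Repeats: no replicates (n 1) | Material: CHO-derived RD-HGA16 cells with stable Gα16 and human TAAR1 | Technique: Kinetic Fluo-8 calcium fluorescence | Schedule: 17-24 h seeding, 75 min 37 °C dye, 30 min RT | Evaluation: % activation from peak over basal fluorescence ratio, DMSO-to-PEA scaled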
TAAR1 antagonist: antagonists of human TAAR1. Q96RJ0. CHO RD-HGA16 TAAR1, Fluo-8 calcium fluorescence, antagonist. inhibition, % at 3 µM. 360,000 compounds, 1.5% hits. AID 624466;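 active means inhibition above a per-plate cutoff, the mean inhibition of test compounds on that plate plus 3 SD, cut at about 49% in these data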
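test system = CHO RD-HGA16 cells bearing hTAAR1 | replication = singlicate | controls = DMSO-only wells and EC80 β-PEA-stimulated wells | reagent = EC80 β-phenethylamine stimulus | read-out basis = percent inhibition of PEA-evoked calcium signal, max/basal emission ratio | schedule = seeding 17-24 h prior, 75-min 37 °C, 30-min RT dye loading | signal = kinetic Fluo-8 calcium fluorescence measurement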
OXTR agonist: agonists of human oxytocin receptor; activation, % at 3 µM; AID 2435; CHO-OTR cells, Fluo-8 calcium fluorescence; normalized: DMSO 0%, oxytocin 100%; 320,000 compounds, 0.32% hits; P30559;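 active means activation above the mean of all tested compounds plus 3 SD, cutoff set per screening run, cut at about 20% in these data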;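 further: peak over basal fluorescence ratio from a 100 s FLIPR kinetic read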
OXTR potentiator: human OXTR potentiation | CHO-OTR cells, Fluo-8 calcium fluorescence, potentiator mode; 0% = oxytocin EC15, 100% = EC100 | activation, % at 3 µM | 320,000 compounds, 0.061% hits | AID 2445;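 active means activation above that plate's cutoff, the mean activation of tested compounds plus 3 SD, cut at about 6.6% in these data, passing the limit was not always enough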
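Measured by – Fluo-8 calcium dye fluorescence · Test system – human OTR in CHO cells · Dosing – one concentration, 3.0 µM compound · Controls – EC15 oxytocin alone as 0%, 75 nM oxytocin as 100% · Evaluation – normalized max/min fluorescence ratio, % activation · Timing – 6 min pre-incubation, 100 s read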
V1aR counter: activates human V1a receptor in oxytocin agonist counter-screen | activation, % at 3 µM | AID 2797 | 320,000 compounds, 0.25% hits | CHO-V1R cells, Fluo-8 calcium fluorescence, agonist mode; 0% DMSO, 100% 3 nM vasopressin;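 active means activation above the mean activation of all tested compounds plus 3 SD, per screening run, cut at about 20% in these data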;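 further: signal is peak over basal fluorescence ratio across a 100 second FLIPR read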
Target sequence (P37288 whole entry, looked up): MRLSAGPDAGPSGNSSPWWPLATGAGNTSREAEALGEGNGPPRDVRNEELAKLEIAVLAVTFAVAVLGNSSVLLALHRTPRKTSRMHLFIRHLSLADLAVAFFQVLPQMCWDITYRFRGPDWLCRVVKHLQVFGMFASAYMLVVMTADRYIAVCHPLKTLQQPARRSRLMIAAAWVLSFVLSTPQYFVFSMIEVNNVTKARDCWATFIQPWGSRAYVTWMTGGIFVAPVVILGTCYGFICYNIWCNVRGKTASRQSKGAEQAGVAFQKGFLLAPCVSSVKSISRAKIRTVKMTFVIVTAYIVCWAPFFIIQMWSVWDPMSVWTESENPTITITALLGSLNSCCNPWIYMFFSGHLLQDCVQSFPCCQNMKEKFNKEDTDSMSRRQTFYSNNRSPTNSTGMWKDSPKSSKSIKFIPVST
TAAR1 ag conf: confirmation of human TAAR1 agonists; shares compounds with TAAR1 agonist; CHO RD-HGA16 TAAR1, Fluo-8 calcium fluorescence; scaled: DMSO 0%, maximal phenethylamine 100%; AID 651783; 2,400 compounds, 82% hits; activation, % at 3 µM;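 active means activation above a cutoff set at the run's mean compound activation plus 3 SD, cut at about 39% in these data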
Ga16 ag counter: nonselective agonist in parental cells, TAAR1 agonist counter-screen. shares compounds with TAAR1 agonist. CHO-Ga16 parental, Fluo-8 calcium fluorescence; normalized to maximal ATP response, DMSO zero. activation, % at 3 µM. 2,400 compounds, 50% hits. AID 651787;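 active means activation above the run cutoff, the mean activation over all tested wells plus 3 SD, cut at about 12% in these data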
TAAR1 desens: counter-screen for human TAAR1 agonists: agonists that desensitize TAAR1; CHO RD-HGA16 hTAAR1, Fluo-8 calcium, beta-PEA response inhibition; shares compounds with TAAR1 agonist; AID 651951; 2,400 compounds, 46% hits; inhibition, % at 3 µM;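 active means inhibition above the run cutoff, the mean inhibition of all test compounds plus 3 SD, cut at about 49% in these data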;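 further: beta-PEA stimulus applied at its EC80; loss of beta-PEA calcium signal after compound pretreatment read as receptor desensitization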
Ga16 nonsel ant: counter-screen for TAAR1 agonists: nonselective Ga16 antagonists | AID 651952 | 2,400 compounds, 39% hits | inhibition, % at 3 µM | CHO-Ga16 ATP-induced calcium, Fluo-8 fluorescence | shares compounds with TAAR1 agonist;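 active means inhibition above the plate's mean compound inhibition plus 3 SD, computed per plate, cut at about 22% in these data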
Numbers stand for hits; i = inactive; nt = no result shown.

SMILES | TAAR1 agonist | TAAR1 antagonist | OXTR agonist | OXTR potentiator | V1aR counter | TAAR1 ag conf | Ga16 ag counter | TAAR1 desens | Ga16 nonsel ant
CC(=O)C[C@H](O)CC(=O)[C@@H]1OC(=O)[C@H](C)C/C=C\Cc2ccccc21 | i | i | i | i | i | nt | nt | nt | nt
CCN1C(=O)/C(=C/c2ccc(OCc3ccc(C(=O)O)cc3)c(Cl)c2)NC1=S | 100 | 96 | i | i | i | i | 36 | 76 | 68
CCOc1ccc(-c2c(C(=O)N/N=C/c3ccsc3)nnn2-c2nonc2N)cc1 | 119 | i | 29 | i | 21 | 111 | 74 | i | i
Cc1cc(C)n(C(CC(=O)N2CCc3ccccc3C2)C(=O)O)n1 (centres undefined) | 102 | 90 | i | i | i | 107 | i | 94 | i
COc1ccc(CNC(=O)c2cccc3c(-c4cnn(C)c4)coc23)cc1OC | i | i | nt | nt | nt | nt | nt | nt | nt
COc1ccc(NC(=O)Nc2ccccc2OC)cc1 | i | i | i | i | i | nt | nt | nt | nt
C[C@H]1CN([C@@H](C)CO)C(=O)CCCn2nncc2CO[C@@H]1CN(C)Cc1ccccc1C(F)(F)F | i | i | nt | nt | nt | nt | nt | nt | nt
CCCNC(=O)Cn1sc2nc(C)cc(C)c2c1=O | 52 | i | i | i | i | i | 21 | i | i
COc1ccccc1CNC(=O)c1cccc(S(=O)(=O)N2CCN(C)CC2)c1 | i | i | i | i | i | nt | nt | nt | nt
Cc1ccccc1NC(=O)CC1SC(=O)N(c2ccccc2)C1=O (centres undefined) | 50 | i | i | i | i | i | i | i | i
CCN(CC)c1ccc(C=C2C(=O)OC(c3ccccc3)OC2=O)cc1 (centres undefined) | i | i | i | i | i | nt | nt | nt | nt
O=C(NCc1ccccc1)N1CCN(c2ccc(Cl)c(Cl)c2)CC1 | 95 | 101 | i | i | i | i | i | i | 36
CC(C)C[C@H](NC(=O)c1nc[nH]c1C(=O)NCCCCCNC(=O)OC(C)(C)C)C(=O)OCc1ccccc1 | i | i | i | i | i | nt | nt | nt | nt
COC(=O)[C@@]1(Cc2ccc(F)cc2)[C@H]2c3cc(C(=O)N4CCCC4)n(CC4CC4)c3C[C@H]2CN1C(=O)c1ccccc1 | 70 | i | nt | nt | nt | 76 | 38 | 52 | 32
COc1cc(CNc2ncnc3c2ncn3[C@H]2CN(CCc3ccccc3)C[C@@H](CO)O2)cc(OC)c1OC | 59 | i | nt | nt | nt | 64 | i | i | i
O=C(O)c1ccccc1C(=O)NC1Cc2ccccc2C1 | 85 | 77 | i | i | i | 98 | 16 | 91 | i
C/C(=N\NC(=O)c1nnn(-c2nonc2N)c1-c1cccs1)c1ccc(O)cc1 | i | i | i | i | i | nt | nt | nt | nt
O=C(Nc1ccccc1)Nc1ccncc1 | 82 | 53 | i | i | i | 97 | i | 86 | i
Cc1ccc(-c2c(C(=O)N/N=C/c3ccc(OC(C)C)cc3)nnn2-c2nonc2N)cc1 | 130 | 70 | 30 | i | 37 | 125 | 94 | 57 | 46
CCC(C(=O)Nc1ccc(C)cc1)c1ccccc1 (centres undefined) | i | i | i | i | i | nt | nt | nt | nt
O=[N+]([O-])c1cccc(OCC(O)CN2CCN(S(=O)(=O)c3cc(Cl)ccc3Cl)CC2)c1 (centres undefined) | i | i | i | i | i | nt | nt | nt | nt
O=C(O)C(=Cc1ccc([N+](=O)[O-])cc1)c1ccccc1 | i | i | nt | nt | nt | nt | nt | nt | nt
O=C(COc1ccc(F)cc1Cl)Nc1ccccc1C(=O)N1CCCCC1 | i | i | i | i | i | nt | nt | nt | nt
Cc1ccc(N(C)c2nc(N)nc(N)c2N=O)cc1 | 59.1 | i | nt | nt | nt | 53.4 | 64.8 | i | 37.1
COc1ccc(C=NCC2OCCc3ccccc32)cc1OC (centres undefined) | nt | nt | i | i | i | nt | i | nt | i
SMILES | TAAR1 agonist | TAAR1 antagonist | OXTR agonist | OXTR potentiator | V1aR counter | TAAR1 ag conf | Ga16 ag counter | TAAR1 desens | Ga16 nonsel ant
CC1(C(=O)NCc2ccccc2)CCC(=O)N1C1CC1 (centres undefined) | i | i | nt | nt | nt | nt | nt | nt | nt
COc1ccccc1CCNC(=O)C(=O)NCC1CCCN1S(=O)(=O)c1ccccc1 (centres undefined) | 49 | 59 | i | i | i | 72 | i | 65 | 31
OC(COC(c1ccc(Cl)cc1)c1ccc(Cl)cc1)CN1CCc2ccccc2C1 (centres undefined) | 82 | i | i | i | i | 81 | i | 49 | i
CCc1ccc(C(=O)CSc2nc(C)cc(=O)[nH]2)cc1 | i | i | i | i | i | nt | nt | nt | nt
CCC(CO)Nc1ccn2nc(-c3cccc(Cl)c3)cc2n1 (centres undefined) | i | i | nt | nt | nt | nt | nt | nt | nt
O=C(NC(=S)NNC(=O)c1ccccc1O)c1ccc(F)cc1 | 90.0 | i | 34.3 | i | 32.0 | 54.5 | 58.4 | i | 21.9
c1ccc2c(c1)CCN(c1nc3cc4c(cc3s1)OCCO4)C2 | 56 | i | i | i | i | 81 | i | i | i
O=C(Nc1c2c(nc3ccccc13)CCCC2)c1cccc([N+](=O)[O-])c1 | i | i | i | i | i | nt | nt | nt | nt
CCCCOC(=O)Cn1c(=O)n(CC(=O)OCCCC)c2ccccc21 | i | i | i | i | i | nt | nt | nt | nt
O=C(O)C1CCCCC1C(=O)NCCCCc1ccccc1 (centres undefined) | 45 | i | i | i | i | 56 | i | i | i
COc1ccc(Nc2nc(N)nc(CN3CCc4ccccc4C3)n2)cc1 | 44 | i | i | i | i | 88 | i | i | i
Cc1ccc(S(=O)(=O)Nc2ccc(N(C)S(=O)(=O)c3ccc(C)cc3)cc2)cc1 | 51.8 | i | i | i | i | 44.5 | 18.6 | i | i
COc1ccccc1CCn1cnc(C)c1CC(C)C | 76 | i | nt | nt | nt | 69 | i | i | i
COc1ccc(CN2C(=O)C(C)Nc3ncnc(N4CCc5ccccc5C4)c32)cc1 (centres undefined) | 53 | i | nt | nt | nt | 44 | i | i | i
COc1ccc(NS(=O)(=O)c2ccc(C(=O)N3CCC(C)CC3)cc2)cc1 | 91 | i | 40 | i | 24 | 76 | 40 | i | 26
COc1ccccc1C(=O)Oc1cc(N)n(S(=O)(=O)c2ccc(C)cc2)n1 | i | i | i | i | i | nt | nt | nt | nt
CCOc1cccc(-c2c(C(=O)N/N=C/c3ccc(Br)cc3)nnn2-c2nonc2N)c1 | 102 | i | i | i | i | 97 | 82 | 58 | 48
Cc1[nH]c2ccccc2c1CC(=O)Nc1ccc(Nc2cccnc2)c(-c2ccc(F)c(F)c2)c1 | i | i | nt | nt | nt | nt | nt | nt | nt
Cn1ncc(Cl)c1C(=O)N1CCN(C23CC4CC(CC(C4)C2)C3)CC1 | i | i | i | i | i | nt | nt | nt | nt
